Source: PubChem (several laboratories)
This is a sample that favours compounds with a hit; in the whole collection about 7.4% have one here.
M1 ag – activates the M1 muscarinic receptor; B-score at 10 µM; AID 626; 3% of 64,000 active; CHO-M1 cells, Fluo-4 calcium fluorescence, agonist mode; active compounds read high;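 active = fluorescence rise, raw or as B-score row- and column-corrected plate score, outside the 99.7% band of its plate's samples, either direction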
Jurkat viability – reduces viability or proliferation of Jurkat cells; inhibition, % at 4 µM; Jurkat E6.1 viability, ATP luminescence, 48 h; 1.2% of 56,000 active;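 active = inhibition above the mean inhibition of all tested compounds plus 3 SD, cut at about 28% in these data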
M1 antag – M1 muscarinic receptor (rat) antagonism; P08482; CHO-M1 cells, Fluo-4 calcium, ACh EC80 antagonist mode; active compounds read low; B-score at 10 µM; 3.4% of 64,000 active; AID 628;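 active = calcium fluorescence response, raw or row-and-column corrected B-score, differing from the plate sample mean either way at a set confidence level, mostly lower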
Target sequence (P08482 whole entry, looked up): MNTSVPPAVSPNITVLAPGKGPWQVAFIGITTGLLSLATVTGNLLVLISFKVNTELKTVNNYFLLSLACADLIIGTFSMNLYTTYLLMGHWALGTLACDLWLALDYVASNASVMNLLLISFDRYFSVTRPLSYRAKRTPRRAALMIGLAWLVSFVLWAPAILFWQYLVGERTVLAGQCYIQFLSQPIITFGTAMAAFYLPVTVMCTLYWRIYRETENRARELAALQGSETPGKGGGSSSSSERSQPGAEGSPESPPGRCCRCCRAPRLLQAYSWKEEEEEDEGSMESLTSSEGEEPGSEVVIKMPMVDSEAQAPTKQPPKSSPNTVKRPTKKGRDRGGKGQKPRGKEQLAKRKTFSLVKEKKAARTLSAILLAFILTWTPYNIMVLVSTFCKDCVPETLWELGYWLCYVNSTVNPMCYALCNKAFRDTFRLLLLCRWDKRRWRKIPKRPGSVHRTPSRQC
S1P3 agonist – agonists of human S1P3 receptor; activation, % at 4.5 µM; Q99500; 0.1% of 60,000 active; S1P3 NFAT-BLA reporter cells, agonism, FRET ratio; relative to 1 µM S1P, basal subtracted;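 active = activation above the screen-wide mean plus 3 SD, cut at about 4.5% in these data, passing the limit was not always enough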
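Benchmarks: high control 1 µM S1P / System: stable CHO line with human S1P3, Gα16, NFAT-BLA reporter / Dosing: single compound concentration, 4.5 µM final / Timing: 4 h compound at 37 °C, 2 h substrate at RT / Measured by: FRET β-lactamase substrate fluorescence, excitation 405 nm, 460/535 nm emission ratio, background-subtracted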
S1P1 ag pot – S1P1 (human) agonism or agonism potentiation. 0.57% of 56,000 active. activation, % at 9.5 µM. S1P1 CRE-bla cells, forskolin, beta-lactamase FRET, potentiator mode; S1P1 agonist co-added at EC20, 2 nM; 100% = saturating reference agonist, 0% = basal. P21453;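 active = activation above a cutoff set at the mean activation of all tested compounds plus 3 SD, cut at about 54% in these data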;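 also: forskolin at 4 µM as EC80 and the EC20 agonist is SEW2871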
JNK3 inh – inhibitors of human JNK3 kinase; P53779; purified JNK3 kinase activity, HTS; inhibition, % at 8 µM; 0.61% of 60,000 active; AID 746; in the data active = inhibition above about 17%
M1 ag confirm – confirmation of rat M1 muscarinic receptor agonists | shares compounds with M1 ag | 19% of 1,700 active | fluorescence change (max-min) at 10 µM | CHO-M1 cells, Fluo-4 calcium fluorescence, agonist mode; actives lie on both sides | AID 1488;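 active = fluorescence change differs from the solvent-only DMSO control mean at a set confidence level in both duplicate runs; inconclusive = differs from solvent-only control mean in just one of two runs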;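 also: an EC20 dose of acetylcholine follows compound addition during the same imaging run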
M4 ag counter – rat M4 muscarinic agonism, M1 counter-screen; shares compounds with M1 ag; CHO M4/Gqi5 cells, Fluo-4 calcium fluorescence, agonist mode; actives lie on both sides; fluorescence change (max-min) at 10 µM; 9% of 1,700 active; AID 1741;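 active = fluorescence change differing from the plate's solvent-only control wells at 99.7% confidence in both duplicates, whether higher or lower; inconclusive = differs from solvent controls in only one of two duplicates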
A number is an active result.

`O=C(c1cc2nc(-c3ccccc3)cc(-c3ccccc3)n2n1)N1CCN(C(=O)c2ccco2)CC1` gave M1 ag 3.45, Jurkat viability inactive, M1 antag inactive, S1P3 agonist inactive, JNK3 inh inactive, M1 ag confirm inactive and M4 ag counter inactive.
CCOc1ccc2oc(-c3ccccc3)c(C(=O)N3CCN(CCO)CC3)c2c1 was read as M1 ag 4.17, Jurkat viability inactive, M1 antag inactive, S1P3 agonist inactive, S1P1 ag pot inactive, JNK3 inh inactive, M1 ag confirm inactive and M4 ag counter inconclusive.
Screening CCOC(=O)C1=C(C)NC2=C(C(=O)CCC2)C1c1ccsc1 (stereo not drawn) returned M1 ag inactive, Jurkat viability inactive, M1 antag inactive, S1P3 agonist inactive, S1P1 ag pot inactive and JNK3 inh inactive.
For COCCNC(=O)C(C)OC(=O)c1cc2occc2n1C (stereo not drawn) the results were M1 ag inactive, Jurkat viability inactive, M1 antag inactive, S1P3 agonist inactive, S1P1 ag pot inactive and JNK3 inh inactive.
Cn1c2ccc(Cl)cc2c2nc3ccccc3nc21 was read as M1 ag 18, Jurkat viability inactive, M1 antag inactive, S1P3 agonist inactive, S1P1 ag pot inactive, JNK3 inh inactive, M1 ag confirm inactive and M4 ag counter inactive.
Screening CCOC(=O)N1CCN(C(=O)CSc2nnc(-c3ccc(C(C)(C)C)cc3)o2)CC1 returned M1 ag 6.9, Jurkat viability inactive, M1 antag inactive, S1P3 agonist inactive, S1P1 ag pot inactive, JNK3 inh inactive, M1 ag confirm inactive and M4 ag counter inactive.
COc1cc(C(=O)Nc2cc(Cl)ccc2C)c(-n2cnnn2)cc1OC was read as M1 ag inactive, Jurkat viability inactive, M1 antag inactive, S1P3 agonist inactive, S1P1 ag pot inactive and JNK3 inh inactive.
Screening Oc1ccc2oc3c(c2c1/C=N/n1cnnc1)CCCC3 returned M1 ag 1.3, Jurkat viability inactive, M1 antag inactive, S1P3 agonist inactive, S1P1 ag pot inactive, JNK3 inh inactive, M1 ag confirm inconclusive and M4 ag counter inactive.
`CCOC(=O)c1coc(CNC(=O)c2c(C)oc3c2CCCC3)c1` gave M1 ag 14.6, Jurkat viability inactive, M1 antag inactive, S1P3 agonist inactive, S1P1 ag pot inactive, JNK3 inh inactive, M1 ag confirm inconclusive and M4 ag counter inactive.
COc1ccc(-n2nnnc2SCC(=O)c2cccc(OC)c2)cc1 was read as M1 ag inactive, Jurkat viability inactive, M1 antag inactive, S1P3 agonist inactive, S1P1 ag pot inactive and JNK3 inh inactive.
For COc1ccc(OC)c(CNc2nc3ccccc3n2CCN2CCCCC2)c1 the results were Jurkat viability inactive, S1P3 agonist inactive, S1P1 ag pot inactive and JNK3 inh inactive.
Screening O=C(c1cnsn1)N1CCN(c2ccccn2)CC1 returned M1 ag inactive, Jurkat viability inactive, M1 antag inactive, S1P3 agonist inactive, S1P1 ag pot inactive and JNK3 inh inactive.
Screening Cc1ccccc1-c1nnc2s/c(=C\c3ccc(N(C)C)cc3)c(=O)n12 returned M1 ag inactive, Jurkat viability inactive, M1 antag inactive, S1P3 agonist inactive, S1P1 ag pot inactive and JNK3 inh inactive.
COc1cc2[nH]c3c(N4CCN(c5ccccn5)CC4)ncnc3c2cc1OC was read as M1 ag 8.5, Jurkat viability inactive, M1 antag inactive, S1P3 agonist inactive, S1P1 ag pot inactive, JNK3 inh inactive, M1 ag confirm inactive and M4 ag counter inactive.
